Experimental data from ChEMBL document CHEMBL2407075, “Sulphonamido-quinoxalines: search for anticancer agent” (Eur J Med Chem, 2013).

Assays:
Type in all cases: functional
NCI-H460 = assay: Growth inhibition of human NCI-H460 cells assessed as cell growth at 10^-4 M after 48 hrs by sulforhodamine B assay; conditions: NCI-H460, 48 h, read-out: Activity
786-0 [1] = assay: Growth inhibition of human 786-0 cells assessed as cell growth at 10^-5 M after 48 hrs by sulforhodamine B assay; conditions: 786-0, 48 h, read-out: Activity
Method in brief: (§1)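 Five-dose NCI-60 run (0.01, 0.1, 1, 10 and 100 µM, as 10-fold dilutions from a DMSO stock made at 400× the top final level). Cells were grown in RPMI 1640 with 5% FBS and 2 mM glutamine and plated for 24 h. They were then exposed for 48 h at 37 °C and 5% CO2. TCA fixation was followed by SRB staining with A515 read-out. Percent growth was taken relative to time-zero and control plates.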

SNB-75 [2] = assay: Growth inhibition of human SNB75 cells assessed as cell growth at 10^-5 M after 48 hrs by sulforhodamine B assay; conditions: SNB-75, 48 h, read-out: Activity
SF-295 = assay: Growth inhibition of human SF295 cells assessed as cell growth at 10^-5 M after 48 hrs by sulforhodamine B assay; conditions: SF-295, 48 h, read-out: Activity
SF-268 [3] = assay: Growth inhibition of human SF268 cells assessed as cell growth at 10^-5 M after 48 hrs by sulforhodamine B assay; conditions: SF-268, 48 h, read-out: Activity
SW-620 [4] = assay: Growth inhibition of human SW620 cells assessed as cell growth at 10^-5 M after 48 hrs by sulforhodamine B assay; conditions: SW-620, 48 h, read-out: Activity
HT-29 [5] = assay: Growth inhibition of human HT-29 cells assessed as cell growth at 10^-5 M after 48 hrs by sulforhodamine B assay; conditions: HT-29, 48 h, read-out: Activity
Method in brief: (§2)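 Five-dose screen at NCI. Cells in RPMI 1640 with 5% FBS and 2 mM L-glutamine, seeded at 5000–40,000 cells/well and grown 24 h at 37 °C, 5% CO2 before dosing, with time-zero plates TCA-fixed. Drug diluted from DMSO stock to 0.01, 0.1, 1, 10 and 100 µM final, 48 h. Cells fixed with cold TCA (10% final), stained with 0.4% SRB and read at 515 nm. Percent growth from Tz, control and test absorbances; GI50, TGI and LC50 from dose-response curves.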

CAKI-1 = assay: Growth inhibition of human CAKI-1 cells assessed as cell growth at 10^-6 M after 48 hrs by sulforhodamine B assay; conditions: CAKI-1, 48 h, read-out: Activity; method in brief: as §1
786-0 [6] = assay: Growth inhibition of human 786-0 cells assessed as cell growth at 10^-6 M after 48 hrs by sulforhodamine B assay; conditions: 786-0, 48 h, read-out: Activity; method in brief: as §1
IGROV-1 = assay: Growth inhibition of human IGROV1 cells assessed as cell growth at 10^-6 M after 48 hrs by sulforhodamine B assay; conditions: IGROV-1, 48 h, read-out: Activity; method in brief: as §2
UACC-62 = assay: Growth inhibition of human UACC62 cells assessed as cell growth at 10^-6 M after 48 hrs by sulforhodamine B assay; conditions: UACC-62, 48 h, read-out: Activity
SF-539 = assay: Growth inhibition of human SF539 cells assessed as cell growth at 10^-6 M after 48 hrs by sulforhodamine B assay; conditions: SF-539, 48 h, read-out: Activity
HT-29 [7] = assay: Growth inhibition of human HT-29 cells assessed as cell growth at 10^-7 M after 48 hrs by sulforhodamine B assay; conditions: HT-29, 48 h, read-out: Activity; method in brief: as §2
DU-145 = assay: Growth inhibition of human DU145 cells assessed as cell growth at 10^-8 M after 48 hrs by sulforhodamine B assay; conditions: DU-145, 48 h, read-out: Activity; method in brief: as §1
RXF 393 = assay: Growth inhibition of human RXF393 cells assessed as cell growth at 10^-8 M after 48 hrs by sulforhodamine B assay; conditions: RXF 393, 48 h, read-out: Activity
SW-620 [8] = assay: Growth inhibition of human SW620 cells assessed as cell growth at 10^-8 M after 48 hrs by sulforhodamine B assay; conditions: SW-620, 48 h, read-out: Activity
SR = assay: Growth inhibition of human SR cells assessed as cell growth at 10^-8 M after 48 hrs by sulforhodamine B assay; conditions: read-out: Activity
MOLT-4 = assay: Growth inhibition of human MOLT4 cells assessed as cell growth at 10^-8 M after 48 hrs by sulforhodamine B assay; conditions: MOLT-4, 48 h, read-out: Activity
SN12C = assay: Growth inhibition of human SN12C cells after 48 hrs by sulforhodamine B assay; conditions: for CC50: read-out: LC50 (the source's name)
Method in brief: (§3)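 Adherent cells in RPMI 1640 with 5% FBS and 2 mM L-glutamine were plated at 5000–40,000 cells/well and grown 24 h. Five concentrations (0.01–100 µM, DMSO stock) were added for 48 h at 37 °C. Cells were fixed with cold TCA (10% final) and stained with SRB, read at 515 nm. GI50 came from log concentration–growth curves against time-zero and control plates.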

UACC-257 = assay: Growth inhibition of human UACC257 cells after 48 hrs by sulforhodamine B assay; conditions: UACC-257, 48 h, read-out: LC50 (the source's name)
Method in brief: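 NCI-60 screen. Cells grown in RPMI 1640 with 5% FBS and 2 mM L-glutamine, plated at 5000–40,000 cells/well and preincubated 24 h at 37 °C, 5% CO2. A time-zero plate is TCA-fixed at drug addition. DMSO stocks diluted in medium; five concentrations (0.01, 0.1, 1, 10, 100 µM). Exposure 48 h, then cold TCA fixation and 0.4% SRB staining, absorbance at 515 nm. GI50 is taken from the growth-percentage curve relative to time zero and control.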

SNB-75 [9] = assay: Growth inhibition of human SNB75 cells after 48 hrs by sulforhodamine B assay; conditions: SNB-75, 48 h; for CC50: read-out: LC50 (the source's name)
Method in brief: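 Five-dose NCI 60 screen at 0.01, 0.1, 1, 10 and 100 µM, 48 h exposure after 24 h preincubation, in RPMI 1640 with 5% FBS and 2 mM glutamine. Fixed with TCA (10% final for adherent cells, 16% for suspension cells), stained with SRB, A515 read. Percent growth uses time-zero (Tz), control and treated plates. GI50, TGI and LC50 are read from the dose-response curves.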

SF-268 [10] = assay: Growth inhibition of human SF268 cells after 48 hrs by sulforhodamine B assay; conditions: SF-268, 48 h; for CC50: read-out: LC50 (the source's name); method in brief: as §3
NCI-H322M = assay: Growth inhibition of human NCI-H322M cells after 48 hrs by sulforhodamine B assay; conditions: for CC50: read-out: LC50 (the source's name); method in brief: as §3
NCI-H226 = assay: Growth inhibition of human NCI-H226 cells after 48 hrs by sulforhodamine B assay; conditions: NCI-H226, 48 h, read-out: LC50 (the source's name); method in brief: as §3
HOP-62 = assay: Growth inhibition of human HOP62 cells after 48 hrs by sulforhodamine B assay; conditions: HOP-62, 48 h; for CC50: read-out: LC50 (the source's name); method in brief: as §2

| SMILES | growth at 100 µM (NCI-H460) [%] | growth at 10 µM (786-0 [1]) [%] | growth at 10 µM (SNB-75 [2]) [%] | growth at 10 µM (SF-295) [%] | growth at 10 µM (SF-268 [3]) [%] | growth at 10 µM (SW-620 [4]) [%] | growth at 10 µM (HT-29 [5]) [%] | growth at 1 µM (CAKI-1) [%] | growth at 1 µM (786-0 [6]) [%] | growth at 1 µM (IGROV-1) [%] | growth at 1 µM (UACC-62) [%] | growth at 1 µM (SF-539) [%] | growth at 0.1 µM (HT-29 [7]) [%] | growth at 0.01 µM (DU-145) [%] | growth at 0.01 µM (RXF 393) [%] | growth at 0.01 µM (SW-620 [8]) [%] | growth at 0.01 µM (SR) [%] | growth at 0.01 µM (MOLT-4) [%] | TGI (SN12C) [µM] | CC50 (SN12C) [µM] | further results |
| --- | --- | --- | --- | --- | --- | --- | --- | --- | --- | --- | --- | --- | --- | --- | --- | --- | --- | --- | --- | --- | --- |
| O=S(=O)(Nc1ccccn1)c1ccc2nc(-c3ccccc3)c(-c3ccccc3)nc2c1 | 65 | -30 | 3 | -56 | 27 | 14 | -37 | 102 | 96 | 102 | 75 | 96 | 97 | 102 | 105 | 101 | 93 | 96 | > 100 | > 100 | CC50 (UACC-257): > 100 µM; GI50 (SNB-75 [9]): 2230 nM; TGI (SNB-75 [9]): > 100 µM; CC50 (SNB-75 [9]): > 100 µM; TGI (SF-268 [10]): > 100 µM; CC50 (SF-268 [10]): > 100 µM; TGI (NCI-H322M): > 100 µM; CC50 (NCI-H322M): > 100 µM; CC50 (NCI-H226): > 100 µM; GI50 (HOP-62): 4.54 µM; TGI (HOP-62): > 100 µM; CC50 (HOP-62): > 100 µM |
| O=S(=O)(Nc1ccc(Cl)cc1)c1ccc2nc(-c3ccccc3)c(-c3ccccc3)nc2c1 | 68 | -45 | 12 | -53 | 27 | 14 | -55 | 89 | 93 | 93 | 76 | 101 | 100 | 105 | 97 | 93 | 92 | 97 | > 100 | > 100 | CC50 (UACC-257): > 100 µM; GI50 (SNB-75 [9]): 2120 nM; TGI (SNB-75 [9]): > 100 µM; CC50 (SNB-75 [9]): > 100 µM; TGI (SF-268 [10]): > 100 µM; CC50 (SF-268 [10]): > 100 µM; TGI (NCI-H322M): > 100 µM; CC50 (NCI-H322M): > 100 µM; CC50 (NCI-H226): > 100 µM; GI50 (HOP-62): 3.95 µM; TGI (HOP-62): > 100 µM; CC50 (HOP-62): > 100 µM |
